# According to ChEMBL document CHEMBL1649552 (2009):
# Assays:
# Assay type in all cases: functional
# Escherichia coli [1] = experiment: Antibacterial activity against Escherichia coli by CLSI M100-S17 method
# Escherichia coli [2] = experiment: Antibacterial activity against Escherichia coli assessed as susceptible isolates by CLSI M100-S17 method
# Escherichia coli [3] = experiment: Antibacterial activity against Escherichia coli assessed as intermediate isolates by CLSI M100-S17 method
# Klebsiella pneumoniae [4] = experiment: Antibacterial activity against Klebsiella pneumoniae by CLSI M100-S17 method
# Klebsiella pneumoniae [5] = experiment: Antibacterial activity against Klebsiella pneumoniae assessed as susceptible isolates by CLSI M100-S17 method
# Klebsiella pneumoniae [6] = experiment: Antibacterial activity against Klebsiella pneumoniae assessed as intermediate isolates by CLSI M100-S17 method
# Klebsiella oxytoca [7] = experiment: Antibacterial activity against Klebsiella oxytoca by CLSI M100-S17 method
# Klebsiella oxytoca [8] = experiment: Antibacterial activity against Klebsiella oxytoca assessed as susceptible isolates by CLSI M100-S17 method
# Klebsiella oxytoca [9] = experiment: Antibacterial activity against Klebsiella oxytoca assessed as intermediate isolates by CLSI M100-S17 method
# Enterobacter cloacae [10] = experiment: Antibacterial activity against Enterobacter cloacae by CLSI M100-S17 method
# Enterobacter cloacae [11] = experiment: Antibacterial activity against Enterobacter cloacae assessed as susceptible isolates by CLSI M100-S17 method
# Enterobacter cloacae [12] = experiment: Antibacterial activity against Enterobacter cloacae assessed as intermediate isolates by CLSI M100-S17 method
# Proteus mirabilis [13] = experiment: Antibacterial activity against Proteus mirabilis by CLSI M100-S17 method
# Proteus mirabilis [14] = experiment: Antibacterial activity against Proteus mirabilis assessed as susceptible isolates by CLSI M100-S17 method
# Proteus mirabilis [15] = experiment: Antibacterial activity against Proteus mirabilis assessed as intermediate isolates by CLSI M100-S17 method
# Serratia marcescens [16] = experiment: Antibacterial activity against Serratia marcescens by CLSI M100-S17 method
# Serratia marcescens [17] = experiment: Antibacterial activity against Serratia marcescens assessed as susceptible isolates by CLSI M100-S17 method
# Serratia marcescens [18] = experiment: Antibacterial activity against Serratia marcescens assessed as intermediate isolates by CLSI M100-S17 method
# Pseudomonas aeruginosa [19] = experiment: Antibacterial activity against Pseudomonas aeruginosa by CLSI M100-S17 method
# Pseudomonas aeruginosa [20] = experiment: Antibacterial activity against Pseudomonas aeruginosa assessed as susceptible isolates by CLSI M100-S17 method
# Pseudomonas aeruginosa [21] = experiment: Antibacterial activity against Pseudomonas aeruginosa assessed as intermediate isolates by CLSI M100-S17 method
# Pseudomonas aeruginosa [22] = experiment: Antibacterial activity against Pseudomonas aeruginosa assessed as resistant isolates by CLSI M100-S17 method
# [23] = tested on: Stenotrophomonas maltophilia; experiment: Antibacterial activity against Stenotrophomonas maltophilia by CLSI M100-S17 method
# Acinetobacter baumannii [24] = experiment: Antibacterial activity against Acinetobacter baumannii by CLSI M100-S17 method
# Acinetobacter baumannii [25] = experiment: Antibacterial activity against Acinetobacter baumannii assessed as susceptible isolates by CLSI M100-S17 method
# Acinetobacter baumannii [26] = experiment: Antibacterial activity against Acinetobacter baumannii assessed as intermediate isolates by CLSI M100-S17 method
# Acinetobacter baumannii [27] = experiment: Antibacterial activity against Acinetobacter baumannii assessed as resistant isolates by CLSI M100-S17 method
# Moraxella catarrhalis [28] = experiment: Antibacterial activity against Moraxella catarrhalis by CLSI M100-S17 method
# Escherichia coli [29] = experiment: Antibacterial activity against Escherichia coli by CLSI M100-S17 method in presence of Tazobactam
# How it was run: (§1)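 CLSI broth microdilution on clinical isolates, using frozen in-house-prepared panels of test and comparator agents. MICs were read after 20 to 24 h incubation at 35°C in ambient air. Susceptible/intermediate categories were assigned by CLSI M100-S17 guidelines.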
# Escherichia coli [30] = experiment: Antibacterial activity against Escherichia coli assessed as susceptible isolates by CLSI M100-S17 method in presence of Tazobactam; how it was run: as §1
# Escherichia coli [31] = experiment: Antibacterial activity against Escherichia coli assessed as intermediate isolates by CLSI M100-S17 method in presence of Tazobactam; how it was run: as §1
# Escherichia coli [32] = experiment: Antibacterial activity against Escherichia coli assessed as resistant isolates by CLSI M100-S17 method in presence of Tazobactam
# How it was run: (§2)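 Clinical isolates were tested by CLSI broth microdilution in frozen, in-house-prepared 96-well panels of the test agent and comparator agents. MICs were read and classed as susceptible, intermediate or resistant using CLSI M100-S17 breakpoints. The value is the share of isolates in each category.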
# Klebsiella pneumoniae [33] = experiment: Antibacterial activity against Klebsiella pneumoniae by CLSI M100-S17 method in presence of Tazobactam; how it was run: as §1
# Klebsiella pneumoniae [34] = experiment: Antibacterial activity against Klebsiella pneumoniae assessed as susceptible isolates by CLSI M100-S17 method in presence of Tazobactam; how it was run: as §1
# Klebsiella pneumoniae [35] = experiment: Antibacterial activity against Klebsiella pneumoniae assessed as intermediate isolates by CLSI M100-S17 method in presence of Tazobactam; how it was run: as §1
# Klebsiella pneumoniae [36] = experiment: Antibacterial activity against Klebsiella pneumoniae assessed as resistant isolates by CLSI M100-S17 method in presence of Tazobactam; how it was run: as §2
# Klebsiella oxytoca [37] = experiment: Antibacterial activity against Klebsiella oxytoca by CLSI M100-S17 method in presence of Tazobactam; how it was run: as §1
# Klebsiella oxytoca [38] = experiment: Antibacterial activity against Klebsiella oxytoca assessed as susceptible isolates by CLSI M100-S17 method in presence of Tazobactam; how it was run: as §1
# Klebsiella oxytoca [39] = experiment: Antibacterial activity against Klebsiella oxytoca assessed as intermediate isolates by CLSI M100-S17 method in presence of Tazobactam; how it was run: as §1
# Klebsiella oxytoca [40] = experiment: Antibacterial activity against Klebsiella oxytoca assessed as resistant isolates by CLSI M100-S17 method in presence of Tazobactam; how it was run: as §2
# Enterobacter cloacae [41] = experiment: Antibacterial activity against Enterobacter cloacae by CLSI M100-S17 method in presence of Tazobactam; how it was run: as §1
# Enterobacter cloacae [42] = experiment: Antibacterial activity against Enterobacter cloacae assessed as susceptible isolates by CLSI M100-S17 method in presence of Tazobactam; how it was run: as §1
# Enterobacter cloacae [43] = experiment: Antibacterial activity against Enterobacter cloacae assessed as intermediate isolates by CLSI M100-S17 method in presence of Tazobactam; how it was run: as §1
# Enterobacter cloacae [44] = experiment: Antibacterial activity against Enterobacter cloacae assessed as resistant isolates by CLSI M100-S17 method in presence of Tazobactam; how it was run: as §2
# Proteus mirabilis [45] = experiment: Antibacterial activity against Proteus mirabilis by CLSI M100-S17 method in presence of Tazobactam; how it was run: as §1
# Proteus mirabilis [46] = experiment: Antibacterial activity against Proteus mirabilis assessed as susceptible isolates by CLSI M100-S17 method in presence of Tazobactam; how it was run: as §1
# Proteus mirabilis [47] = experiment: Antibacterial activity against Proteus mirabilis assessed as intermediate isolates by CLSI M100-S17 method in presence of Tazobactam; how it was run: as §2
# Serratia marcescens [48] = experiment: Antibacterial activity against Serratia marcescens by CLSI M100-S17 method in presence of Tazobactam; how it was run: as §1
# Serratia marcescens [49] = experiment: Antibacterial activity against Serratia marcescens assessed as susceptible isolates by CLSI M100-S17 method in presence of Tazobactam; how it was run: as §1
# Serratia marcescens [50] = experiment: Antibacterial activity against Serratia marcescens assessed as intermediate isolates by CLSI M100-S17 method in presence of Tazobactam; how it was run: as §1
# Serratia marcescens [51] = experiment: Antibacterial activity against Serratia marcescens assessed as resistant isolates by CLSI M100-S17 method in presence of Tazobactam; how it was run: as §2
# Pseudomonas aeruginosa [52] = experiment: Antibacterial activity against Pseudomonas aeruginosa by CLSI M100-S17 method in presence of Tazobactam; how it was run: as §1
# Pseudomonas aeruginosa [53] = experiment: Antibacterial activity against Pseudomonas aeruginosa assessed as susceptible isolates by CLSI M100-S17 method in presence of Tazobactam; how it was run: as §1
# Pseudomonas aeruginosa [54] = experiment: Antibacterial activity against Pseudomonas aeruginosa assessed as intermediate isolates by CLSI M100-S17 method in presence of Tazobactam; how it was run: as §1
# Pseudomonas aeruginosa [55] = experiment: Antibacterial activity against Pseudomonas aeruginosa assessed as resistant isolates by CLSI M100-S17 method in presence of Tazobactam; how it was run: as §2
# [56] = tested on: Stenotrophomonas maltophilia; experiment: Antibacterial activity against Stenotrophomonas maltophilia by CLSI M100-S17 method in presence of Tazobactam; how it was run: as §1
# Acinetobacter baumannii [57] = experiment: Antibacterial activity against Acinetobacter baumannii by CLSI M100-S17 method in presence of Tazobactam; how it was run: as §1
# Acinetobacter baumannii [58] = experiment: Antibacterial activity against Acinetobacter baumannii assessed as susceptible isolates by CLSI M100-S17 method in presence of Tazobactam; how it was run: as §1
# Acinetobacter baumannii [59] = experiment: Antibacterial activity against Acinetobacter baumannii assessed as intermediate isolates by CLSI M100-S17 method in presence of Tazobactam; how it was run: as §2
# Moraxella catarrhalis [60] = experiment: Antibacterial activity against Moraxella catarrhalis by CLSI M100-S17 method in presence of Tazobactam; how it was run: as §1
smiles,measurement,setting,value
C[C@@H](O)[C@H]1C(=O)N2C(C(=O)O)=C(S[C@@H]3CN[C@H](C(=O)N(C)C)C3)[C@H](C)[C@H]12 [MEROPENEM],MIC50,Escherichia coli [1],≤ 0.06 µg/mL
same,MIC90,Escherichia coli [1],≤ 0.06 µg/mL
same,Activity,Escherichia coli [2],100%
same,Activity,Escherichia coli [3],0%
same,MIC50,Klebsiella pneumoniae [4],≤ 0.06 µg/mL
same,MIC90,Klebsiella pneumoniae [4],≤ 0.06 µg/mL
same,Activity,Klebsiella pneumoniae [5],100%
same,Activity,Klebsiella pneumoniae [6],0%
same,MIC50,Klebsiella oxytoca [7],≤ 0.06 µg/mL
same,MIC90,Klebsiella oxytoca [7],≤ 0.06 µg/mL
same,Activity,Klebsiella oxytoca [8],100%
same,Activity,Klebsiella oxytoca [9],0%
same,MIC50,Enterobacter cloacae [10],≤ 0.06 µg/mL
same,MIC90,Enterobacter cloacae [10],≤ 0.06 µg/mL
same,Activity,Enterobacter cloacae [11],100%
same,Activity,Enterobacter cloacae [12],0%
same,MIC50,Proteus mirabilis [13],≤ 0.06 µg/mL
same,MIC90,Proteus mirabilis [13],≤ 0.06 µg/mL
same,Activity,Proteus mirabilis [14],100%
same,Activity,Proteus mirabilis [15],0%
same,MIC50,Serratia marcescens [16],≤ 0.06 µg/mL
same,MIC90,Serratia marcescens [16],≤ 0.06 µg/mL
same,Activity,Serratia marcescens [17],100%
same,Activity,Serratia marcescens [18],0%
same,MIC50,Pseudomonas aeruginosa [19],0.5 µg/mL
same,MIC90,Pseudomonas aeruginosa [19],8 µg/mL
same,Activity,Pseudomonas aeruginosa [20],87.8%
same,Activity,Pseudomonas aeruginosa [21],4.1%
same,Activity,Pseudomonas aeruginosa [22],8.1%
same,MIC50,[23],> 64 µg/mL
same,MIC90,[23],> 64 µg/mL
same,MIC50,Acinetobacter baumannii [24],0.5 µg/mL
same,MIC90,Acinetobacter baumannii [24],4 µg/mL
same,Activity,Acinetobacter baumannii [25],92%
same,Activity,Acinetobacter baumannii [26],0%
same,Activity,Acinetobacter baumannii [27],8%
same,MIC,Moraxella catarrhalis [28],≤ 0.06 µg/mL
same,MIC50,Moraxella catarrhalis [28],≤ 0.06 µg/mL
same,MIC90,Moraxella catarrhalis [28],≤ 0.06 µg/mL
CCN1CCN(C(=O)N[C@@H](C(=O)N[C@@H]2C(=O)N3[C@@H]2SC(C)(C)[C@@H]3C(=O)O)c2ccccc2)C(=O)C1=O [PIPERACILLIN],MIC50,Escherichia coli [29],2 µg/mL
same,MIC90,Escherichia coli [29],4 µg/mL
same,Activity,Escherichia coli [30],97.6%
same,Activity,Escherichia coli [31],1%
same,Activity,Escherichia coli [32],1.4%
same,MIC50,Klebsiella pneumoniae [33],2 µg/mL
same,MIC90,Klebsiella pneumoniae [33],8 µg/mL
same,Activity,Klebsiella pneumoniae [34],96.7%
same,Activity,Klebsiella pneumoniae [35],1.3%
same,Activity,Klebsiella pneumoniae [36],2%
same,MIC50,Klebsiella oxytoca [37],2 µg/mL
same,MIC90,Klebsiella oxytoca [37],16 µg/mL
same,Activity,Klebsiella oxytoca [38],90%
same,Activity,Klebsiella oxytoca [39],1%
same,Activity,Klebsiella oxytoca [40],9%
same,MIC50,Enterobacter cloacae [41],2 µg/mL
same,MIC90,Enterobacter cloacae [41],64 µg/mL
same,Activity,Enterobacter cloacae [42],82.6%
same,Activity,Enterobacter cloacae [43],8.4%
same,Activity,Enterobacter cloacae [44],9%
same,MIC50,Proteus mirabilis [45],2 µg/mL
same,MIC90,Proteus mirabilis [45],64 µg/mL
same,Activity,Proteus mirabilis [46],100%
same,Activity,Proteus mirabilis [47],0%
same,MIC50,Serratia marcescens [48],2 µg/mL
same,MIC90,Serratia marcescens [48],8 µg/mL
same,Activity,Serratia marcescens [49],94.4%
same,Activity,Serratia marcescens [50],4.7%
same,Activity,Serratia marcescens [51],0.9%
same,MIC50,Pseudomonas aeruginosa [52],4 µg/mL
same,MIC90,Pseudomonas aeruginosa [52],64 µg/mL
same,Activity,Pseudomonas aeruginosa [53],92.7%
same,Activity,Pseudomonas aeruginosa [54],0%
same,Activity,Pseudomonas aeruginosa [55],7.3%
same,MIC50,[56],> 512 µg/mL
same,MIC90,[56],> 512 µg/mL
same,MIC50,Acinetobacter baumannii [57],4 µg/mL
same,MIC90,Acinetobacter baumannii [57],> 512 µg/mL
same,Activity,Acinetobacter baumannii [58],76%
same,Activity,Acinetobacter baumannii [59],12%
same,MIC,Moraxella catarrhalis [60],≤ 1 µg/mL
same,MIC50,Moraxella catarrhalis [60],≤ 1 µg/mL
same,MIC90,Moraxella catarrhalis [60],≤ 1 µg/mL
